Test results published in ChEMBL document CHEMBL3232844, “Synthesis and structure activity relationships of schweinfurthin indoles” (2014).

Columns and labels:
Assay type in all cases: functional
RPMI-8226 = experiment: Cytotoxicity against human RPMI8226 cells; conditions: for CC50: read-out: pLC50 (the source's name) (converted); for TGI: read-out: pTGI (converted)
Method in brief: (§1)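 Tested in a 60-cell-line human tumor panel screen; the read-out is growth inhibition, reported as GI50 for each cell line.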

A549 = experiment: Cytotoxicity against human A549 cells; conditions: for CC50: read-out: pLC50 (the source's name) (converted); for TGI: read-out: pTGI (converted); method in brief: as §1
[1] = Cytotoxicity against human EKVX cells; conditions: for TGI: read-out: pTGI (converted); method in brief: as §1
HOP-92 = experiment: Cytotoxicity against human HOP92 cells; conditions: for CC50: read-out: pLC50 (the source's name) (converted); for TGI: read-out: pTGI (converted); method in brief: as §1
SW-620 = experiment: Cytotoxicity against human SW620 cells; conditions: for CC50: read-out: pLC50 (the source's name) (converted); for TGI: read-out: pTGI (converted)
Method in brief: (§2)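 Cell line run as part of the 60-cell-line screening panel; growth inhibition was reported as a GI50 for each line.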

SNB-19 = experiment: Cytotoxicity against human SNB19 cells; conditions: for CC50: read-out: pLC50 (the source's name) (converted); for TGI: read-out: pTGI (converted); method in brief: as §1
U-251 = experiment: Cytotoxicity against human U251 cells; conditions: for CC50: read-out: pLC50 (the source's name) (converted); for TGI: read-out: pTGI (converted); method in brief: as §2
Malme-3M = experiment: Cytotoxicity against human MALME-3M cells; conditions: for CC50: read-out: pLC50 (the source's name) (converted); for TGI: read-out: pTGI (converted); method in brief: as §1
NCI-H322M = experiment: Cytotoxicity against human NCI-H322M cells; conditions: for CC50: read-out: pLC50 (the source's name) (converted); for TGI: read-out: pTGI (converted); method in brief: as §1
NCI-H522 = experiment: Cytotoxicity against human NCI-H522 cells; conditions: for CC50: read-out: pLC50 (the source's name) (converted); for TGI: read-out: pTGI (converted); method in brief: as §1
SK-MEL-28 = experiment: Cytotoxicity against human SK-MEL-28 cells; conditions: for CC50: read-out: pLC50 (the source's name) (converted); for TGI: read-out: pTGI (converted); method in brief: as §1
[2] = Cytotoxicity against human OVCAR5 cells; conditions: for GI50: OVCAR-5; for CC50: OVCAR-5, read-out: pLC50 (the source's name) (converted); for TGI: OVCAR-5, read-out: pTGI (converted); method in brief: as §1
A498 = experiment: Cytotoxicity against human A498 cells; conditions: for CC50: read-out: pLC50 (the source's name) (converted); for TGI: read-out: pTGI (converted); method in brief: as §1
ACHN = experiment: Cytotoxicity against human ACHN cells; conditions: for TGI: read-out: pTGI (converted); method in brief: as §1
SN12C = experiment: Cytotoxicity against human SN12C cells; conditions: for TGI: read-out: pTGI (converted); method in brief: as §1
[3] = Cytotoxicity against human UO31 cells; conditions: for GI50 / LC50: UO-31; for TGI: UO-31, read-out: pTGI (converted); method in brief: as §2
[4] = Cytotoxicity against human Hs578T cells; conditions: Hs-578T; for TGI: read-out: pTGI (converted); method in brief: as §1

With `CC1(C)[C@H](O)CC[C@@]2(C)Oc3c(O)cc(/C=C/c4cc(O)c5cc[nH]c5c4)cc3C[C@H]12` the GI50 (RPMI-8226) was 0.0158 µM, the CC50 (RPMI-8226) was 11.5 µM and the TGI (RPMI-8226) was 0.0661 µM. The GI50 (A549) was 1 µM, the CC50 (A549) was 55 µM and the TGI (A549) was 8.32 µM. For the same compound, the GI50 [1] was 0.794 µM, the CC50 ([1]; read-out: pLC50 (the source's name) (converted)) was over 100 µM and the TGI [1] was 16.2 µM. For the same compound, the GI50 (HOP-92) was 0.501 µM, the CC50 (HOP-92) was over 100 µM and the TGI (HOP-92) was 5.5 µM. It also gave a GI50 (SW-620) of 0.214 µM, a CC50 (SW-620) of 6.46 µM and a TGI (SW-620) of 1.35 µM. It also gave a GI50 (SNB-19) of 1.12 µM, a CC50 (SNB-19) of over 100 µM and a TGI (SNB-19) of 26.9 µM. It also gave a GI50 (U-251) of 0.0891 µM, a CC50 (U-251) of over 100 µM and a TGI (U-251) of 20 µM. The GI50 (Malme-3M) was 3.02 µM, the CC50 (Malme-3M) was 60.3 µM and the TGI (Malme-3M) was 17 µM. It also gave a GI50 (NCI-H322M) of 7.08 µM, a CC50 (NCI-H322M) of 95.5 µM and a TGI (NCI-H322M) of 33.9 µM. The GI50 (NCI-H522) was 1.07 µM, the CC50 (NCI-H522) was 38 µM and the TGI (NCI-H522) was 6.92 µM. The GI50 (SK-MEL-28) was 6.17 µM, the CC50 (SK-MEL-28) was over 100 µM and the TGI (SK-MEL-28) was over 100 µM. For the same compound, the GI50 [2] was 17.8 µM, the CC50 [2] was 97.7 µM and the TGI [2] was 53.7 µM. For the same compound, the GI50 (A498) was 0.427 µM, the CC50 (A498) was 46.8 µM and the TGI (A498) was 11.7 µM. It also gave a GI50 (ACHN) of 2.14 µM, an LC50 (concentration killing 50% of cells) (ACHN) of over 100 µM and a TGI (ACHN) of 30.9 µM. The GI50 (SN12C) was 10.2 µM, the LC50 (SN12C) was over 100 µM and the TGI (SN12C) was 63.1 µM. For the same compound, the GI50 [3] was 0.209 µM, the LC50 [3] was over 100 µM and the TGI [3] was 2 µM. The GI50 [4] was 0.01 µM, the LC50 [4] was over 100 µM and the TGI [4] was 0.427 µM.

`COc1cc(/C=C/c2cc(OC)c3ccn(C)c3c2)cc2c1O[C@]1(C)CC[C@@H](O)C(C)(C)[C@H]1C2` showed a GI50 (RPMI-8226) of 0.17 µM, a CC50 (RPMI-8226) of over 100 µM and a TGI (RPMI-8226) of 2 µM. The GI50 (A549) was 1.91 µM, the CC50 (A549) was over 100 µM and the TGI (A549) was over 100 µM. It also gave a GI50 [1] of 1.58 µM, a TGI [1] of 49 µM and a GI50 (HOP-92) of 1.2 µM. It also gave a CC50 (HOP-92) of over 100 µM, a TGI (HOP-92) of 5.75 µM and a GI50 (SW-620) of 1.29 µM. The CC50 (SW-620) was 10.5 µM, the TGI (SW-620) was 3.39 µM and the GI50 (SNB-19) was 1.38 µM. It also gave a CC50 (SNB-19) of over 100 µM, a TGI (SNB-19) of over 100 µM and a GI50 (U-251) of 0.355 µM. It also gave a CC50 (U-251) of 69.2 µM, a TGI (U-251) of 15.5 µM and a GI50 (Malme-3M) of 3.8 µM. The CC50 (Malme-3M) was over 100 µM, the TGI (Malme-3M) was 47.9 µM and the GI50 (NCI-H322M) was 18.2 µM. The CC50 (NCI-H322M) was over 100 µM, the TGI (NCI-H322M) was over 100 µM and the GI50 (NCI-H522) was 1.82 µM. For the same compound, the CC50 (NCI-H522) was over 100 µM, the TGI (NCI-H522) was 8.13 µM and the GI50 (SK-MEL-28) was 1.74 µM. For the same compound, the CC50 (SK-MEL-28) was 64.6 µM, the TGI (SK-MEL-28) was 17.4 µM and the GI50 [2] was 4.57 µM. For the same compound, the CC50 [2] was over 100 µM, the TGI [2] was 38 µM and the GI50 (A498) was 0.407 µM. For the same compound, the CC50 (A498) was over 100 µM, the TGI (A498) was 8.13 µM and the GI50 (ACHN) was 1 µM. The LC50 (concentration killing 50% of cells) (ACHN) was over 100 µM, the TGI (ACHN) was 87.1 µM and the GI50 (SN12C) was 6.03 µM. It also gave an LC50 (SN12C) of over 100 µM, a TGI (SN12C) of over 100 µM and a GI50 [3] of 0.501 µM. It also gave an LC50 [3] of over 100 µM, a TGI [3] of 3.02 µM and a GI50 [4] of 0.355 µM. It also gave an LC50 [4] of over 100 µM and a TGI [4] of 5.01 µM.
